Rows were chosen to be rich in hits. Some 2% of all compounds tested hit in one or more screens of this group.
Insulin prom up: MIN6 insulin promoter up-regulation | MIN6 insulin promoter-GFP reporter, high-content imaging; stronger effect = higher value | z-score at 5 µM | 190,000 tested, 0.3% active;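 active = z-score above 3 at 5 µM with at least 500 cells counted in the well; inconclusive = wells under 500 cells, flagged as cytotoxic or low count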
Dynein transport: dynein cargo transport inhibition. 3617.4 mouse cells, GR-EGFP nuclear translocation imaging; test concentration mostly 20 µM; stimulated with dexamethasone, 1 µM; stronger effect = lower value. z-score, hits read low. 220,000 tested, 0.47% active;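 active = plate z-score of nuclear minus cytoplasmic receptor signal below a set negative limit, without overly bright fluorescence or cell loss, cut at about -3.5 in these data, passing the limit was not always enough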;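 also: z-score of nuclear minus cytoplasmic ring GR-EGFP intensity difference per well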
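Buffer or medium: tet-free, stripped-serum medium; Also added: dexamethasone, 1.0 µM final; Technique: high-content fluorescence imaging after fixation; Times: 48 h induction, 1 h compound, 30 min dex at 37 °C; Read-out: per-cell GR-EGFP intensity, nucleus versus surrounding cytoplasmic ring, well-averaged.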
Insulin prom inh: TRM-6 insulin promoter activity inhibition | TRM-6 cells (human fetal islet line), insulin promoter-eGFP reporter, imaging; reporter expression induced with tamoxifen | 130,000 tested, 0.9% active | inhibition, % at 2 µM;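 active = inhibition above the mean plus 3 SD, with well images judged a real hit on visual review, cut at about 60% in these data, passing the limit was not always enough; inconclusive = inhibition over the cutoff but images rejected on review; inactive = inhibition not above the cutoff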
Autophagy HCS: alters autophagy in cells | calls only at 10 µM (by protocol) | AID 463193 | 190,000 tested, 0.98% active | MEF GFP-LC3 puncta imaging; test concentration mostly 10 µM;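 active = percentage of spot-positive cells more than 3 SD above its plate mean, without a fluorescence outlier flag or 80% toxicity; inconclusive = no clear call, values can overlap the other calls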;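 also: spot-positive cell cutoff set from DMSO-treated cells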
Numbers without * were called inactive; i = inactive; ? = inconclusive; / = not tested or not shown; + = active, no number.

SMILES	Insulin prom up	Dynein transport	Insulin prom inh	Autophagy HCS
CCCCOc1ccc2ccccc2c1C=O	1.13	0.604	0.0	+
CCN1CC=C2C(C1)C(c1ccc(Cl)s1)C(C#N)=C(N)C2(C#N)C#N (stereo not drawn)	/	-4.57	-53.9	+
Cc1cc(C)c2c(=O)n(CC(=O)Nc3ccc(Br)c(C)c3)sc2n1	-0.04	-0.829	/	/
COC(=O)c1ccc(Oc2nc(C(N)=O)cc(-c3ccccc3)n2)cc1	/	-1.15	61.1*	i
CC1=CC2=NC(=O)/C(=C\c3ccc(-c4cccc(Cl)c4)o3)C(=N)N2O1	0.26	7.94	-33.3	+
CN(C)c1ccc(C(=O)N/N=C/c2cc(Br)cc(Br)c2O)cc1	4.65*	-0.67	/	/
Cc1ccccc1-c1ncc(CN2CCN(C3CCCC3)C(CCO)C2)cn1 (stereo not drawn)	0.26	-1.02	/	i
CCCCN(CC)CCCNC(=S)Nc1ccc2nc(N3CCN(CC)CC3)cc(C)c2c1	-0.19	0.391	/	+
CN(C)NC(=S)NC1CC2CCC1C2 (stereo not drawn)	/	0.0855	/	/
CC(=O)Oc1ccc(N(c2ccccc2)S(=O)(=O)c2ccc(C)cc2)cc1	-1.16	0.292	25.0	i
O=C(O)CCCn1c(O)c(C=C2N=c3ccccc3=N2)sc1=S	0.17	0.089	/	/
Nc1cc(F)ccc1N1CCCCCC1	0.73	-0.169	50.0	i
O=c1[nH]ncn1-c1ccc(Br)cc1	0.52	0.566	/	i
CCOC(=O)c1cc(-c2ccccc2)n(CC(=O)O)c1C	0.28	0.0221	38.5	+
O=S(=O)(c1ccc(Cl)c(Cl)c1)c1snnc1-c1ccccc1	0.77	-3.96*	-72.4	i
O=C(Oc1cccc([N+](=O)[O-])c1)N1CCCCC1	-0.66	0.384	52.4	i
Cc1ccc(NS(=O)(=O)c2cc(NC(=O)c3ccc4c(c3)NC(=O)CS4)ccc2C)c(C)c1	-2.84	-0.0888	/	i
Cc1ccc(C(=O)O)cc1NC(=O)CSc1ncnc2sc3c(c12)CCC3	-0.17	0.404	/	/
Cc1nnc(SCC(=O)NC(=O)Nc2ccc3c(c2)OCCO3)n1N	0	0.881	/	/
Clc1ccccc1N/N=C/c1ccc2c(c1)OCO2	0.37	0.754	64.3*	i
CN1CCN(NC(=O)Nc2cccc(Cl)c2Cl)CC1	-0.89	0.144	41.2	+
Cc1ccc(C)c(N2CCN(CCCNC(=O)Cn3cccc3C(=O)c3ccccc3)CC2)c1	/	-0.308	/	+
CC(=O)c1ccc(N2CCN(C(=O)CCCn3c(=O)[nH]c4ccccc4c3=O)CC2)cc1	-0.44	0.181	13.3	i
CCCNC(=O)c1sc2c(c1C(=O)Nc1ccccn1)CCCC2	-0.65	0.643	-145.4	+
O=C1OCC2=C1C(c1ccc(F)cc1)CC(=O)N2c1ccccc1 (stereo not drawn)	0.05	-0.317	/	i
SMILES	Insulin prom up	Dynein transport	Insulin prom inh	Autophagy HCS
O=C(N/N=C/C1CC2CCC1C2)c1c[nH]c2ccccc12 (stereo not drawn)	-0.15	-0.82	/	i
CCc1ccc2[nH]c3nc(C)cc(C)c3c(=O)c2c1	-0.35	-0.411	81.5*	i
COc1ccc(CN=CC2=C(O)CNC2=O)cc1	-0.23	-0.231	-292.9	i
CCOc1ccc(CN2CCN(CC(O)Cn3c4ccccc4c4ccccc43)CC2)cc1 (stereo not drawn)	-1	-0.206	-122.2	+
O=[N+]([O-])c1cc(Cl)cc(/C=N/NC(=S)Nc2ccc(S(=O)(=O)N3CCOCC3)cc2)c1O	-0.83	-0.767	/	/
CC(=O)NC(C)C(=O)OCC(=O)c1ccc(-c2ccccc2)cc1 (stereo not drawn)	-0.45	0.156	0.0	+
O=S(=O)(NC1CCCCC1Oc1ccccc1)c1ccc(Cl)cc1 (stereo not drawn)	0.33	0.421	-34.2	i
O=C(CCCc1nc(-c2ccccc2Cl)no1)NC1CCCCC1	-0.27	0.175	-150.0	+
C=CCN1C(=O)/C(=C/C=C2/N(CC)c3ccc(S(=O)(=O)N(C)C)cc3N2CC)SC1=S	/	-0.78	/	+
Oc1ccccc1CNc1ccc2c(c1)OCCO2	-0.14	0.325	/	i
CCCNC(=O)c1csc2c1CCCCC2	-0.63	1.05	3.1	i
O=S(=O)(NCC1CCCO1)c1ccc(-c2ccc(Cl)cc2)cc1 (stereo not drawn)	-0.56	-0.969	/	+
Cc1nn(C2CCS(=O)(=O)C2)c(Cl)c1/C=C/C(=O)OCC(=O)Nc1ccccc1[N+](=O)[O-] (stereo not drawn)	1	2.32	/	i
COc1cc2c(cc1OC)-c1nncn1C(C)(C)C2	3.76*	-1.45	/	i
COc1nnc(OC)c2ccccc12	0.63	1.28	-18.2	i
Cc1cc(NC(=O)c2ccccc2)n(-c2nc3ccccc3[nH]2)n1	-0.16	-0.0378	27.3	+
COc1ccccc1-c1cc(C(F)(F)F)nc(S(=O)(=O)CCCC(=O)Nc2cccnc2Cl)n1	0.58	-4.42*	73.3*	i
Cn1c(=O)n(C)c2cc(NC(=O)COc3ccc(Cl)cc3)ccc21	3.02*	-0.604	-11.1	i
O=C(CCc1nnc(Cc2ccc3c(c2)OCO3)o1)NCc1nc2ccccc2s1	/	-1.06	78.3*	i
COCC(=O)n1nc(-c2ccccc2)nc1NCc1ccccc1	-0.06	1.57	/	i
CCCN(CCC)CCCNC(=S)Nc1ccc2nc(N3CCCC3)cc(C)c2c1	-0.61	-0.364	/	i
O=C(Nc1ccc(Cl)cc1)c1csc(Cc2ccccc2)n1	0.13	-0.334	/	i
O=c1oc2ccc3ccccc3c2cc1-c1nnc(-c2cccs2)o1	-0.34	0.181	18.8	i
Fc1ccc(-c2csc3ncnc(Cl)c23)cc1	0.42	-2.82	/	i
CN(Cc1cccs1)C(=O)c1ccc(S(=O)(=O)N2CCCCC2)cc1	0.13	0.15	/	/
SMILES	Insulin prom up	Dynein transport	Insulin prom inh	Autophagy HCS
O=C(CN1CCCc2ccccc21)NCCc1ccc(Cl)cc1	0.2	0.0309	-300.0	i
Cc1cc(C)n(C(=O)/C(C#N)=N/Nc2cc(Cl)cc(Cl)c2)n1	-0.8	0.802	18.2	i
CC(C)NCCCCOc1ccc(Br)cc1Cl	0.24	-0.93	/	i
CC(=O)Nc1ccc(C(=O)OCC(=O)c2ccc(C)c([N+](=O)[O-])c2)cc1	0.18	-1.15	/	i
O=C(Nc1ccon1)c1sc2cc(F)ccc2c1Cl	-0.17	-0.356	7.7	+
O=C(Nc1ccsc1C(=O)N1CCCC1)c1ccccc1	-0.44	-0.73	90.9*	i
O=C(NCCc1ccccc1)NC1CCCCC1	-0.63	-0.22	80.0*	i
CC(C)(C)OC(=O)N1CCC(CNC(=O)c2ccc(F)cc2)CC1	-0.31	-0.657	/	/
COc1ccc(CNCC(O)(c2ccc(F)cc2)c2ccc(F)cc2)cc1	0.56	-0.437	-14.3	+
CC(C)N=C(NS(=O)(=O)c1ccc(Br)cc1)c1ccc(Cl)cc1	/	-1.97	/	i
N#C/C(=C\C=C\c1ccccc1)c1nc(-c2ccc3c(c2)OCO3)cs1	0.42	-1.83	-17.6	+

Bioassay records from PubChem BioAssay.
